The target in assay [1] is T1, Mitogen-activated protein kinase kinase kinase 20 (Homo sapiens, UniProt Q9NYL2). Description: Inhibition of N-terminal GST-tagged recombinant human full-length ZAK expressed in baculovirus infected Sf9 insect cells using MBP as substrate after 30 mins by ADP-Glo assay. Put shortly: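 ZAK activity by ADP-Glo luminescence with MBP as substrate, ATP and serially diluted compound. Reaction started by adding ATP and run 30 min at room temperature. ADP-Glo reagent was added to stop it (40 min), then detection reagent for 30 min before reading luminescence. Curves fitted; each experiment repeated at least 3 times.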
For orientation: ADP-Glo turns the ADP formed in a reaction into a luminescent signal.

Assay [2] has as its target Serine/threonine-protein kinase B-raf (Homo sapiens, UniProt P15056, V600E). Description: Inhibition of recombinant human B-RAF V600E mutant using Ser/Thr3 as substrate after 1 hr by FRET-based Z'-Lyte assay.
The target of assay [3] is Serine/threonine-protein kinase B-raf (Homo sapiens, UniProt P15056). Description: Inhibition of wild type GST-tagged recombinant human full-length B-RAF expressed in baculovirus expression system using Ser/Thr3 as substrate after 1 hr by FRET-based Z'-Lyte assay. Put shortly: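 Z'-Lyte FRET assay with Ser/Thr3 peptide in kinase buffer; the final reaction held 0.002 ng B-Raf for wild type. Incubated 1 h at room temperature, then 1 h development to cleave nonphosphorylated peptide, then stop reagent. Means of 3 independent experiments.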

For assay [4], the target named is T1, Mitogen-activated protein kinase kinase kinase 20.

Where only a bound is given, the exact number is not on record here.

T1 sequence (Q9NYL2 whole entry): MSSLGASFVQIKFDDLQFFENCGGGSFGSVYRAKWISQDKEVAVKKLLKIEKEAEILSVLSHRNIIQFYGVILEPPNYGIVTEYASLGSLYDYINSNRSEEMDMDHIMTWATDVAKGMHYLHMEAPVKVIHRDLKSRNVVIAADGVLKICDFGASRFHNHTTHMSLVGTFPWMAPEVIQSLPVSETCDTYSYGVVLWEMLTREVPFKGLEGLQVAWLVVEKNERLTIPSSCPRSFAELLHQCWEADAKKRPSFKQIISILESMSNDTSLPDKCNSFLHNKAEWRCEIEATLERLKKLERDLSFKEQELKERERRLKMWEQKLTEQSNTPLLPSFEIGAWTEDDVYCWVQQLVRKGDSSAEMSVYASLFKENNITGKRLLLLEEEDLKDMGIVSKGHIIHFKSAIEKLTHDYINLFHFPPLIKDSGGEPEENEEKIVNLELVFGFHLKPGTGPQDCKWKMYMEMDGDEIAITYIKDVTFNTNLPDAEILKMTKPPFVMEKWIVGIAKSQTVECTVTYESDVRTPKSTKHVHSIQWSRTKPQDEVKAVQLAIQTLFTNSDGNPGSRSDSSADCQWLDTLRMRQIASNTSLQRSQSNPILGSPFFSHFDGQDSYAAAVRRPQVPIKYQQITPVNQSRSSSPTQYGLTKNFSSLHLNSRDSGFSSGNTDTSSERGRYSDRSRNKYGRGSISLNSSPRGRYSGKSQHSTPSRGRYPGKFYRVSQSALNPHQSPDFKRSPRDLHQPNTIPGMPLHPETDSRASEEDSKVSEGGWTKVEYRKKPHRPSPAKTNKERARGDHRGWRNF
Chain of Serine/threonine-protein kinase B-raf (Homo sapiens, UniProt P15056) (P15056 whole entry): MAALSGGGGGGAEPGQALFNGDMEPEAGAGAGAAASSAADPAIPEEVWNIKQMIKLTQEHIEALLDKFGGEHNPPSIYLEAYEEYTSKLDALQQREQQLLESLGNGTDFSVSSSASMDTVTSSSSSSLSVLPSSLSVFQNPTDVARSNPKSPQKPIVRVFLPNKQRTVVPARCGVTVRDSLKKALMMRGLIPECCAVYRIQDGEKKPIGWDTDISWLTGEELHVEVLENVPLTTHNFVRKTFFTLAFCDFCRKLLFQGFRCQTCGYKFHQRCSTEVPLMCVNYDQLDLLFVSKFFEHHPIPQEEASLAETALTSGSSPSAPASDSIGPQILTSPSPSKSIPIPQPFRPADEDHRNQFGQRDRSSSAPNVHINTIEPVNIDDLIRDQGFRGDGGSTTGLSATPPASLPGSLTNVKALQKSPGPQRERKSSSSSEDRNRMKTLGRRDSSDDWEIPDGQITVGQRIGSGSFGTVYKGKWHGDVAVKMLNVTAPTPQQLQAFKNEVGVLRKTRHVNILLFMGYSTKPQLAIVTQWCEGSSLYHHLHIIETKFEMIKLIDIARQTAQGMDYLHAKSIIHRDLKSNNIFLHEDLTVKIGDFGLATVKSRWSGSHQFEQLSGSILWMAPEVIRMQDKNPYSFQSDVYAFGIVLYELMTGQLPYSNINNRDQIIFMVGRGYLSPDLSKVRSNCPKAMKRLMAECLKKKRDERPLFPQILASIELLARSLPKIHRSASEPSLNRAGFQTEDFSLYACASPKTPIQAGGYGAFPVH
Chain of Serine/threonine-protein kinase B-raf (Homo sapiens, UniProt P15056, V600E) (P15056 2-766 V600E limits assumed): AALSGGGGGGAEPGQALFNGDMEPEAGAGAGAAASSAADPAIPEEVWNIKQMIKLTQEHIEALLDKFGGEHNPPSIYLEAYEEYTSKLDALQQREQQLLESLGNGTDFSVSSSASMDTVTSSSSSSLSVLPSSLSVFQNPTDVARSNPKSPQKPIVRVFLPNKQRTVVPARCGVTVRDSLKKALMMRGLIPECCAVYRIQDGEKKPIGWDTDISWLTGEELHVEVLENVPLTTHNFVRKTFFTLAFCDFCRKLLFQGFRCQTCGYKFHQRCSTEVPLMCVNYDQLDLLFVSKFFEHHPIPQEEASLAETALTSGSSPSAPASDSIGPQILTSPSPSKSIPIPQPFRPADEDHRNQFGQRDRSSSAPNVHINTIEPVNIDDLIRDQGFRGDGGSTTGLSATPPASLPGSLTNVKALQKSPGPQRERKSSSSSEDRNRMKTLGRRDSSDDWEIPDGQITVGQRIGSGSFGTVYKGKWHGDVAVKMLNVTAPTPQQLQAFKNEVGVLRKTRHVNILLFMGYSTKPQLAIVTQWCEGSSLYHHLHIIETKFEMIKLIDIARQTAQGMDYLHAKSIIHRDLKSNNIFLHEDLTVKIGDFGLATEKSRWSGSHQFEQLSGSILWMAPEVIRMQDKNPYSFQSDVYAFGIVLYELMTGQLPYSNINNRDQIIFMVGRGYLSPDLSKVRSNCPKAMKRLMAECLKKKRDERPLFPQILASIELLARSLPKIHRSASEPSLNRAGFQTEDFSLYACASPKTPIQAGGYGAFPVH

What is called IC50 is the midpoint of a concentration-inhibition curve. As to `COc1n[nH]c2ncc(C#Cc3c(F)ccc(NS(=O)(=O)c4cccc(Cl)c4Cl)c3F)cc12`, the IC50 in assay [1] is 9.6 nM; in assay [2], greater than 10000 nM; in assay [3], greater than 2000 nM.

For the molecule `COc1n[nH]c2ncc(C#Cc3c(F)ccc(NS(=O)(=O)c4ccccc4)c3F)cc12`, the IC50 is 19.2 nM in assay [1], 169 nM in assay [2] and greater than 10000 nM in assay [3].

Regarding `COc1n[nH]c2ncc(C#Cc3c(F)ccc(NS(=O)(=O)c4ccc(Cl)cc4)c3F)cc12`, the IC50 in assay [1] was 16.8 nM; in assay [2], greater than 10000 nM; in assay [3], greater than 1000 nM.

On to `O=S(=O)(Nc1ccc(F)c(C#Cc2cnc3[nH]ncc3c2)c1F)c1cccc(Cl)c1`, for which the half-maximal inhibitory concentration (IC50) in assay [1] is 5.1 nM; in assay [2], greater than 10000 nM; in assay [3] it was greater than 5000 nM.

Turning to `COc1n[nH]c2ncc(C#Cc3c(F)ccc(NS(=O)(=O)c4cccc(Br)c4)c3F)cc12`, the IC50 in assay [1] is 5 nM; in assay [2] it was greater than 1000 nM; in assay [3], greater than 1000 nM.

With `O=S(=O)(Nc1ccc(F)c(C#Cc2cnc3[nH]nc(OC4CCCC4)c3c2)c1F)c1cccc(Cl)c1`, the values for the IC50 in assay [1], in assay [2] and in assay [3] were 144 nM, greater than 10000 nM and greater than 10000 nM, respectively.

Take `COc1n[nH]c2ncc(C#Cc3c(F)ccc(NS(=O)(=O)c4ccccc4Cl)c3F)cc12`: the half-maximal inhibitory concentration (IC50) is 5.1 nM in assay [1], greater than 1000 nM in assay [2] and greater than 1000 nM in assay [3].

For the molecule `CC(C)Oc1n[nH]c2ncc(C#Cc3c(F)ccc(NS(=O)(=O)c4cccc(Cl)c4)c3F)cc12`, the IC50 in assay [1] was 42.7 nM; in assay [2] it was greater than 2000 nM; in assay [3], greater than 10000 nM.

For the molecule `COc1n[nH]c2ncc(C#Cc3c(F)ccc(NS(=O)(=O)c4cccc(C)c4)c3F)cc12`, the figures for the IC50 in assay [1], in assay [2] and in assay [3] were 12.1 nM, greater than 10000 nM and greater than 10000 nM, respectively.

On to `CCCS(=O)(=O)Nc1ccc(F)c(C(=O)c2c[nH]c3ncc(-c4ccc(Cl)cc4)cc23)c1F` [VEMURAFENIB], for which the IC50 came out at 23 nM in assay [4] and 31.4 nM in assay [1].

Take `O=S(=O)(Nc1ccc(F)c(C#Cc2cnc3[nH]ccc3c2)c1F)c1cccc(Cl)c1`: the IC50 is 22.6 nM in assay [1], greater than 10000 nM in assay [2] and greater than 10000 nM in assay [3].

As for `Cn1ncc2cc(C#Cc3c(F)ccc(NS(=O)(=O)c4cccc(Cl)c4)c3F)cnc21`, the IC50 was greater than 30000 nM in assay [1], greater than 10000 nM in assay [2] and greater than 10000 nM in assay [3].

Regarding `COc1n[nH]c2ncc(C#Cc3c(F)ccc(NS(=O)(=O)c4cccc(Cl)c4)c3F)cc12`, the values for the IC50 in assay [1], in assay [2] and in assay [3] were 4.2 nM, 902 nM and greater than 6000 nM, respectively.

Turning to `O=S(=O)(Nc1ccc(F)c(C#Cc2ccc3[nH]ncc3c2)c1F)c1cccc(Cl)c1`, the IC50 is 994 nM in assay [1], greater than 10000 nM in assay [2] and greater than 10000 nM in assay [3].

Regarding `COc1cccc(S(=O)(=O)Nc2ccc(F)c(C#Cc3cnc4[nH]nc(OC)c4c3)c2F)c1`, the IC50 is 7.5 nM in assay [1], greater than 7000 nM in assay [2] and greater than 1000 nM in assay [3].
